Read-outs that look alike come from different tables or passages of the source.

Results on five compounds are retold here after article PMC11377854 (Nature methods, 2024).

In one assay the test system is g5-HT2m. Conditions: read-out: EC50 values.
In a further assay the test system is g5-HT2h. Conditions: read-out: EC50 values.
Assay [1] concerns g5-HT3.0. Description: Dose-response of sensor fluorescence change. The conditions noted are these: n = 3. Type of assay: cell-based, HEK293T cells.
For assay [2], the system named is r5-HT1.0. As to the kind of experiment: Dose-response of sensor fluorescence change. Type of assay: cell-based, HEK293T cells. The conditions noted are these: n = 3.
For assay [3], the system named is g5-HT3.0. Description: Dose-response of sensor fluorescence change. The conditions noted are these: read-out: EC50 values. Type of assay: cell-based, cultured rat cortical neurons.
Assay [4] deals with r5-HT1.0. Description: Dose-response of sensor fluorescence change. Format: cell-based, cultured rat cortical neurons. The conditions noted are these: read-out: EC50 values.
Assay [5] deals with 5-HT release in mouse dorsal cortex. Description: Mesoscopic imaging of optogenetically evoked cortical 5-HT release. Format: in vivo, mice. The conditions noted are these: fluoxetine 20 mg/kg i.p., GBR 12909 10 mg/kg i.p. The procedure, abridged:
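In Sert-Cre mice, 300 nl AAV9-EF1a-DIO-ChrimsonR was injected into the DRN (AP −6.1, ML 0, depth 3 mm, 32° AP angle), with an optical fiber 0.2 mm above the site. Mice recovered ≥7 d and were habituated head-fixed over >3 d.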

Assay [6] has as its system g5-HT3.0. As to the kind of experiment: Pharmacological specificity of g5-HT3.0 in HEK293T cells. The conditions noted are these: compounds 10 μM except RS 100 μM. Format: cell-based.
Assay [7] has as its system r5-HT1.0. Description: Pharmacological specificity of r5-HT1.0 in HEK293T cells. Format: cell-based. Conditions: compounds 10 μM except RS 100 μM.
In a further assay the test system is GPCR-mediated Gs pathway. Description: Luciferase complementation assay. Format: cell-based. Conditions: HEK293T cells, 5-HT 0.01 nM to 1 mM.
A further assay has as its system β-arrestin pathway. As to the kind of experiment: Tango assay. Format: cell-based. Conditions: HTLA cells, 5-HT 0.01 nM to 100 μM.

`NCCc1c[nH]c2ccc(O)cc12` [5-HT, serotonin (5-hydroxytryptamine)]: the EC50 in the assay with g5-HT2m was 2400 nM; in the assay on g5-HT2h it was 70 nM; with g5-HT3.0 [1], around 150 nM; in the assay on r5-HT1.0 [2] it was around 790 nM; in the assay with g5-HT3.0 [3], 80 nM; with r5-HT1.0 [4], 600 nM.
`Fc1ccc(C(OCCN2CCN(CCCc3ccccc3)CC2)c2ccc(F)cc2)cc1` [GBR 12909]: the “baseline 5-HT levels (g5-HT3.0 signal)” value in assay [5] is listed as “no effect”.
As to `COc1cc(N)c(Cl)cc1C(=O)OCCCN1CCCCC1` [RS 23597-190], the “block of 5-HT induced response of g5-HT3.0” value in the assay on g5-HT3.0 [6] is recorded as “blocked”. For the same compound, the “block of 5-HT induced response of r5-HT1.0” value in the assay on r5-HT1.0 [7] is on record as “blocked”.
With `CNCCC(Oc1ccc(C(F)(F)F)cc1)c1ccccc1` (stereo not drawn) [fluoxetine], the “baseline 5-HT levels (g5-HT3.0 signal)” value in [5] is on record as “gradual increase”.
Turning to “wild-type 5-HTR4: wild-type 5-HTR4 receptor”, the “downstream coupling, Gs pathway” value in the assay with GPCR-mediated Gs pathway was “high basal activity and robust, dose-dependent coupling”. Further, in the assay on β-arrestin pathway, the “downstream coupling, β-arrestin pathway” value was “high basal activity and robust, dose-dependent coupling”.
